RAM network inh – yeast RAM network inhibition. AID 868. inhibition, % at 50 µM. S. cerevisiae dse1pr::URA3 reporter, 5-FOA growth OD615, 2 d; analog-sensitive cbk1-as2 kinase mutant strain. 1.8% of 190,000 active;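 active = inhibition above a set limit, 3 SD over mean compound inhibition, cut at about 8.4% in these data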;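 also: 0% = DMSO-only wells with no growth and 100% = 10 µM 1-NA-PP1 full growth; inhibition rescues growth on 5-FOA so higher OD means more RAM inhibition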
ABCG2 block – human ABCG2 inhibition, ABCB1 as counter-screen. inhibition, % at 6.6 µM. Q9UNQ0. IgMXP3 cells, JC-1 efflux, flow cytometry. 0.1% of 190,000 active;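 active = inhibition above 80%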;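 also: 0% = DMSO and 100% = nicardipine control wells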
Target sequence (Q9UNQ0 whole entry, looked up): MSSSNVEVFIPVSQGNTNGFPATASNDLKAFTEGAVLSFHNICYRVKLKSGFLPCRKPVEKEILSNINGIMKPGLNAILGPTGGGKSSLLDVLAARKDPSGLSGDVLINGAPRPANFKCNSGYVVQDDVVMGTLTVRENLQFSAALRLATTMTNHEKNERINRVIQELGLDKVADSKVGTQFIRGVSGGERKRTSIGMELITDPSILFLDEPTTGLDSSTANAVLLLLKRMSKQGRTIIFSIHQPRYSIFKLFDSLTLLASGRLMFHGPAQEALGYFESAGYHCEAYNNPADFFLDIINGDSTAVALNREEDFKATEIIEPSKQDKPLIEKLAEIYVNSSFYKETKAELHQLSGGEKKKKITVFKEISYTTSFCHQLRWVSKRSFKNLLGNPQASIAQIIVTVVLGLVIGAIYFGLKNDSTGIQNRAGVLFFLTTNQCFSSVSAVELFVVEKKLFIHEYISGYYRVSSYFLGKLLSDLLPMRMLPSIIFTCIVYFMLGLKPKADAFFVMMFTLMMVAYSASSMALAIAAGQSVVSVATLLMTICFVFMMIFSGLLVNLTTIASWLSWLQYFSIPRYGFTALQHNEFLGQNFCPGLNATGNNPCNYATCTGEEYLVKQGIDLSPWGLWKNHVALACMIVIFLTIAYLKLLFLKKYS
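System: two drug-resistant human cell lines, ABCG2 and ABCB1; controls: nicardipine high and DMSO low controls; times: 10 min exposure at 25 °C with rotation, no wash; detection: flow cytometry of retained JC-1 fluorescence; read-out basis: percent efflux inhibition, scaled nicardipine 100% to DMSO 0%; doses: one concentration, 6.6 µM final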
ABCB1 inh – inhibitors of human ABCB1 transporter, ABCG2 counter-screen. P08183. CCRF-Adr cells, JC-1 efflux, flow cytometry. inhibition, % at 6.6 µM. 0.067% of 190,000 active; in the data active = inhibition above about 40%;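 also: 0% = vehicle and 100% = reference inhibitor; higher value means more JC-1 retained so stronger ABCB1 efflux block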
WT yeast gro inh – growth inhibition of WT yeast, mitochondrial fusion screen; AID 1362; inhibition, % at 10 µM; mitochondrial fusion phenotypic screen, WT strain; 2.1% of 190,000 active; in the data active = inhibition above about 58%; tested in S. cerevisiae
L major viab – reduces viability of Leishmania major promastigotes; resazurin fluorescence viability; inhibition, % at 10 µM; 9% of 200,000 active; AID 1063; in the data active = inhibition above about 50%;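 also: promastigotes grown with compound for 44 hours at 28 °C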
An asterisk follows results filed as active. Only some compounds are listed: those with a hit (about 12% of all), similar ones and a draw of the others.

SMILES	RAM network inh	ABCG2 block	ABCB1 inh	WT yeast gro inh	L major viab
CCOC(=O)CCN(Cc1cccs1)S(=O)(=O)c1ccc(Cl)cc1	2	1	1	14	97*
Cc1cc(C)n(-c2nc(Nc3ccccc3C)nc(-n3nc(C)cc3C)n2)n1	5	6	9	9	40
COc1ccc(Cl)cc1NC(=O)c1[nH]nc(OC)c1[N+](=O)[O-]	1	1	0	-6	53*
O=C(CN1CCOCC1)NN=C(c1ccccc1)c1ccccc1	-1	4	1	-12	-1
CC(=O)OCC(=O)[C@H]1CC[C@H]2[C@@H]3CCC4=CC(=O)CC[C@]4(C)[C@H]3CC[C@]12C	4	1	0	5	100*
O=C(NCCCN1CCOCC1)c1ccccc1NS(=O)(=O)c1cc([N+](=O)[O-])ccc1Cl	3	15	5	12	-5
CCCCNC(=S)N1CCN(C)CC1	2	0	0	-4	-3
Cc1ccc(NC(=O)COc2ccc(Br)cc2C)cc1	3	2	0	8	-6
Clc1ccc(COc2ccccc2CNCc2cccnc2)cc1	2	7	2	9	99*
COc1cc(S(=O)(=O)N(C)C2CCCCC2)c(C)cc1C	1	4	1	59*	10
COc1ccc(CNC(=S)Nc2cc(C)ccc2C)cc1	2	1	0	46	16
O=C(N/N=C/c1ccc(Br)cc1)c1ccccc1-n1cccc1	1	2	0	-4	65*
COc1ccc(OC)c(C(=O)COC(=O)c2c(OC)cccc2OC)c1	1	-3	-3	-10	-9
COC(=O)c1ccc(CN2CCCC(CCC(=O)NCc3ccc(C)o3)C2)cc1 (configuration not stated)	1	0	0	-11	77*
CCOC(=O)N1CCC(N2CCN(S(=O)(=O)CC)CC2)CC1	2	2	0	12	94*
Cc1cccc(N2CCN(C(=O)c3cn4ccccc4n3)CC2C)c1 (configuration not stated)	0	2	1	-4	-4
Cn1cc(/C=C/C(=O)N2CCCC(C(=O)c3ccc(C(C)(C)C)cc3)C2)cn1 (configuration not stated)	0	5	1	25	-4
CCCCC(=O)Nc1nc(C)c(-c2csc(Nc3cc(Cl)ccc3OC)n2)s1	1	-2	-1	6	40
CCOC(=O)N1CCN(CC(O)COc2ccccc2C(C)CC)CC1 (configuration not stated)	0	10	1	-5	91*
Cc1cc(C)cc(NS(=O)(=O)c2ccc(NC(=S)NC(=O)c3cccs3)cc2)c1	5	-3	0	54	96*
CC(C)CCN(C)C1CCN(S(=O)(=O)c2ccc(F)cc2)CC1	1	0	0	18	95*
COc1ccccc1N(C)S(=O)(=O)c1ccc(C(=O)NCc2ccc3c(c2)OCO3)cc1	6	14	3	-1	99*
CCOC(=O)c1c(NC(=O)c2ccco2)n(C2CCCCC2)c2nc3ccccc3nc12	2	11	2	-10	100*
c1ccc(-c2nnnc3ccccc23)cc1	3	4	0	-3	2
COc1ccc2nc(/N=C(\N)NC(=O)C(C)(C)C)nc(C)c2c1	1	3	0	13	51*
CCN(CC)C(=O)CCCC(=O)N(CC)CC	0	1	0	-6	-5
CC(=O)NC1=C(C#N)C(c2ccccc2)c2c(ccc3ccccc23)O1 (configuration not stated)	2	0	0	21	6
Cc1[nH]c2ccccc2c1C(=O)C(=O)N1CC=C(c2ccccc2)CC1	2	3	0	37	0
COc1cccc(COCC(O)Cn2cnc3cc(C)c(C)cc32)c1 (configuration not stated)	1	22	2	7	31

Compound activity as filed in PubChem.
